ChEMBL document CHEMBL4138319, “Discovery, Synthesis, Pharmacological Profiling, and Biological Characterization of Brintonamides A-E, Novel Dual Protease and GPCR Modulators from a Marine Cyanobacterium” (J Med Chem, 2018)
Active and inactive are the calls of the source. The rule behind the calls is not given here. Square brackets hold non-standard residues; d marks the D form. Peptide text beside a SMILES is read from it. * marks the point of attachment. X1 = CC[C@H](C)[C@@H](OC(=O)/C=C/c1ccccc1)C(=O)*; dNMeF = CN[C@H](Cc1ccccc1)C(=O)O; NMeL = CN[C@@H](CC(C)C)C(=O)O

Tests used:
[1] = biological target: T1, Substance-K receptor (Homo sapiens) (UniProt P21452); assay: Antagonist activity at human TACR2 expressed in CHOK1 cells assessed as substance P-induced beta-arrestin recruitment at 10 uM pre-incubated for 30 mins before substance P stimulation for 90 or 180 mins by chemiluminescence method; assay type: functional, cell-based; design: scale not given: the % may be the effect or the level left
T1 sequence (whole entry): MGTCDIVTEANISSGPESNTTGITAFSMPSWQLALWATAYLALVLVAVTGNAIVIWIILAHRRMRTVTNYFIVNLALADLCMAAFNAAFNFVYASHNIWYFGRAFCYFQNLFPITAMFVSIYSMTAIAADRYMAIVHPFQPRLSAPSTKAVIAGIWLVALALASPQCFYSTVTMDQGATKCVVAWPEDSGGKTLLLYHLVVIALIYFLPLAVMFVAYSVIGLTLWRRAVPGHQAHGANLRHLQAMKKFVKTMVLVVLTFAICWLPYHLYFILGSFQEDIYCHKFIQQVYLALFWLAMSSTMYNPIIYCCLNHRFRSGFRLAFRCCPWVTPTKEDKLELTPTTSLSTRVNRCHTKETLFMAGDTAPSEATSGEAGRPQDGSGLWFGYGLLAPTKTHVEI

MDA-MB-231 = assay: Antiproliferative activity against siCCR10 knockdown human MDA-MB-231 cells after 48 hrs by MTT assay; assay type: functional
Outline: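 MDA-MB-231 cells are incubated with 50 nM CCR10 siRNA, which gives 60% knockdown confirmed by RT-qPCR. Proliferation is compared with negative-control siRNA, mean ± SD, n = 3.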

[2] = biological target: Atypical chemokine receptor 3 (Homo sapiens, UniProt P25106); assay: Agonist activity at human CXCR7 expressed in CHOK1 cells assessed as induction of beta-arrestin recruitment by chemiluminescence method; assay type: functional, cell-based
Sequence of Atypical chemokine receptor 3 (P25106 whole entry, the tested form may be a part): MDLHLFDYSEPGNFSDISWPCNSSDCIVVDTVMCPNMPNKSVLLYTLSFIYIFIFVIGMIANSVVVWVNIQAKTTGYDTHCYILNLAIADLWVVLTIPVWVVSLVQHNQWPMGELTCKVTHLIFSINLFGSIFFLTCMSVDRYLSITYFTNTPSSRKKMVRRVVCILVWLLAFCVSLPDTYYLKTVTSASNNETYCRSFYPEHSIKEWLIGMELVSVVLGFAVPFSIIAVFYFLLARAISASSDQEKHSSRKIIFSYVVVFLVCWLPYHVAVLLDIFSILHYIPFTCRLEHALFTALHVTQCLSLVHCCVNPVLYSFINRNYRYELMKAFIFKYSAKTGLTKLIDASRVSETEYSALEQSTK
Outline: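 PathHunter β-arrestin enzyme-fragment complementation assay in cells stably co-expressing ProLink-tagged GPCR and enzyme-acceptor-tagged β-arrestin. Sample is added to cells and incubated 90 or 180 min at 37 °C or room temperature, with 1% final vehicle. Detection reagent is added for 1 h at room temperature and chemiluminescence is read. % activity is taken relative to vehicle and maximal control ligand. Dose-response: 10 points, 3-fold dilutions from 20 μM, in duplicate.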

Oxytocin receptor = biological target: T2, Oxytocin receptor (Homo sapiens, UniProt P30559); assay: Antagonist activity at human OXTR expressed in CHOK1 cells assessed as oxytocin-induced beta-arrestin recruitment pre-incubated for 30 mins before oxytocin stimulation for 90 or 180 mins by chemiluminescence method; assay type: functional, cell-based
T2 sequence (P30559 whole entry): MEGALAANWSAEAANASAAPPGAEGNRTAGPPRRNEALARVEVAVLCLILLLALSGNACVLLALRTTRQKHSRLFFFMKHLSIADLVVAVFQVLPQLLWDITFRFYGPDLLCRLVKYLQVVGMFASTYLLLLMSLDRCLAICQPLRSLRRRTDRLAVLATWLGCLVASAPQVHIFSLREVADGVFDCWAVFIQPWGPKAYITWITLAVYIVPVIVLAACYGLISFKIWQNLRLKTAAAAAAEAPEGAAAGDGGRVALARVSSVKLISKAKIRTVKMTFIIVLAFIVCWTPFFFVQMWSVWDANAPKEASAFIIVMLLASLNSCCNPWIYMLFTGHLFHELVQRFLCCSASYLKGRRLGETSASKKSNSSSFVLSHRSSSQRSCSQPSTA
Outline: (§1)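 PathHunter β-arrestin complementation assay, antagonist mode. Cells co-express ProLink-tagged GPCR and enzyme-acceptor-tagged β-arrestin and are pre-incubated with sample for 30 min at 37 °C or room temperature. Dose-response: 10 points, 3-fold dilutions from 20 μM, in duplicate.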

Kallikrein-7 [3] = biological target: T3, Kallikrein-7 (Homo sapiens, UniProt P49862); assay: Inhibition of kallikrein 7 (unknown origin) by fluorescence assay
Outline: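 Protease panel screen: 10-dose titrations, 3-fold serial dilution from 100 μM, singlet. Protease activity is followed as the time-course rise in fluorescence from a labeled peptide substrate, and the initial linear slope (signal/min) is analysed.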
Target sequence in this assay (P49862 whole entry): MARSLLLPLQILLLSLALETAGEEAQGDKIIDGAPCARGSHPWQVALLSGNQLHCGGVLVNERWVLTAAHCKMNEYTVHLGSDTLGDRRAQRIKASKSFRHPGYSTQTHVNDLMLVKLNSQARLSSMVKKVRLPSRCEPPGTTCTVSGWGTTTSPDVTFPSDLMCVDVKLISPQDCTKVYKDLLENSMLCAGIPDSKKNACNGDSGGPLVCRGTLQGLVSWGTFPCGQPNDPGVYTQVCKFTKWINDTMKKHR

[4] = biological target: T4, Oxytocin receptor (Homo sapiens) (UniProt P30559); assay: Antagonist activity at human OXTR expressed in CHOK1 cells assessed as oxytocin-induced beta-arrestin recruitment at 10 uM pre-incubated for 30 mins before oxytocin stimulation for 90 or 180 mins by chemiluminescence method; assay type: functional, cell-based; design: scale not given: the % may be the effect or the level left
T4 sequence (whole entry): T2 sequence (P30559 whole entry)

Substance-K receptor = biological target: T5, Substance-K receptor (Homo sapiens, UniProt P21452); assay: Antagonist activity at human TACR2 expressed in CHOK1 cells assessed as substance P-induced beta-arrestin recruitment pre-incubated for 30 mins before substance P stimulation for 90 or 180 mins by chemiluminescence method; assay type: functional, cell-based; outline: as §1
T5 sequence (P21452 whole entry): T1 sequence (whole entry)

Kallikrein-7 [5] = biological target: T3, Kallikrein-7; assay: Inhibition of kallikrein 7 (unknown origin) using fluorescently labeled peptide substrate by fluorescence assay
Outline: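 KLK7 follow-up: 10-dose titrations, 3-fold serial dilution from 100 μM, in duplicate, with gabexate mesylate as positive control. Fluorescence from the labeled peptide substrate is monitored over time, and the initial linear slope (signal/min) is used to derive IC50.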
Target sequence in this assay (P49862 30-253 limits assumed): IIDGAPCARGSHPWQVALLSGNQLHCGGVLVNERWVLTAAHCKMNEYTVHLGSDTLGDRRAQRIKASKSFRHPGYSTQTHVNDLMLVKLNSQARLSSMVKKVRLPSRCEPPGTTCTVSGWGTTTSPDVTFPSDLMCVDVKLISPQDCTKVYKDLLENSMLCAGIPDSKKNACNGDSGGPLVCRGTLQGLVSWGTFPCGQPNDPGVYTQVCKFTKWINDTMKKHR

SMILES: CC[C@H](C)[C@@H](OC(=O)/C=C/c1ccccc1)C(=O)N1CCC[C@H]1C(=O)NCC(=O)N(C)[C@@H](CC(C)C)C(=O)N[C@@H](C)C(=O)N(C)[C@H](Cc1ccccc1)C(=O)N1CCC[C@H]1C(=O)OC (X1-PG[NMeL]A[dNMeF]P-OMe)
- Activity [1]: 97%
- Activity (MDA-MB-231): 10%
- EC50 [2]: 3.97 µM
- IC50 (Oxytocin receptor): 6.78 µM
- IC50 (Kallikrein-7 [3]): 18.9 µM
- Activity [4]: 76%
- IC50 (Substance-K receptor): 1.79 µM
- inhibition (Kallikrein-7 [5]): Active
